Consider 8 molecules from PMC2574552 (Molecular pharmacology, 2008).

The subject of data set [1] is haloperidol-induced catalepsy. The data set can be described thus: reversal of haloperidol-induced catalepsy. Format: in vivo. The note with it: rat, icv. In outline:
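Male Sprague-Dawley rats (225−255 g) carried third-ventricle cannulae. They received haloperidol 1.5 mg/kg i.p. in 0.2% lactic acid. At 2 h, cataleptic rats (staying on the bar 45−60 s; forepaw-removal latency timed) got icv either L-AP4 (100−1000 nmol/10 μl, artificial CSF), test compound (31 or 93 nmol/10 μl, aqueous vehicle pH 7.4) or vehicle. Rats were retested at 15, 30 and 60 min; 6 rats/group; Dunnett's test versus vehicle.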

Data set [2] deals with reserpine-induced akinesia. The data set is described as follows: reversal of reserpine-induced akinesia. The class given is in vivo. The note with it: rat, icv, reserpine 5 mg/kg s.c., 2 h pretreatment.
For the next data set, the target named is rat mGluR4 (Rattus norvegicus, UniProt P31423). The data set is described as follows: rat mGluR4/GIRK thallium flux assay. The class given is cell-based. Particulars: for Fold shift rmGluR4/GIRK: leftward shift of glutamate concentration-response curve at 30 μM PAM; for % Max rmGluR4/GIRK: maximal potentiated EC20 response vs response to maximal glutamate alone.

The target of another data set is rat mGluR5 (Rattus norvegicus, UniProt P31424). The data set is described as follows: rat mGluR5/HEK calcium fluorescence counterscreen. Format: cell-based. Particulars: 30 μM; glutamate EC20. In outline: (§1)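 Cells were plated on poly-D-lysine plates in DMEM with 10% dialysed FBS, 20 mM HEPES and 1 mM pyruvate: mGluR1/BHK at 15,000 cells/well, mGluR5/HEK at 20,000 cells/well. They were loaded with 1 μM Fluo-4 AM for 45 min at 37°C in HBSS with 20 mM HEPES and 2.5 mM probenecid. […] Peak fluorescence was taken against control and normalised to no-compound response.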
In general terms: A counterscreen serves to expose hits that act by an unwanted route or on another target.

The target of a further data set is rat mGluR1 (Rattus norvegicus, UniProt P23385). The data set can be described thus: rat mGluR1/BHK calcium fluorescence counterscreen. The class given is cell-based. Particulars: 30 μM; glutamate EC20. In outline: as §1
For a further data set, the target named is rat mGluR7 (Rattus norvegicus, UniProt P35400). The data set can be described thus: rat mGluR7/GIRK thallium flux assay. Format: cell-based. Particulars: 30 μM; L-AP4 EC20. The method in brief:
(§2)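 GIRK-coexpressing cells were plated at 15,000/well on poly-D-lysine and grown overnight at 37°C, 5% CO2. They were loaded with 1.7 μM BTC-AM for 1 h at room temperature, then buffer was exchanged. […] Fluorescence was read at 470/540 nm, at 1 Hz for 2 min after agonist. Normalised to no-compound response; mean ± S.E.M.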

A further data set has as its target rat mGluR8 (Rattus norvegicus, UniProt P70579). The data set is described as follows: rat mGluR8/GIRK thallium flux assay. Format: cell-based. Particulars: 30 μM; glutamate EC20. In outline: as §2
The target of a further data set is human mGluR2 (Homo sapiens, UniProt Q14416). The data set can be described thus: human mGluR2 GTPγS binding assay. The class given is biochemical. The note with it: 30 μM; glutamate EC20. In outline:
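Nonspecific binding: 10 μM unlabelled GTPγS. Mixes shaken 60 min at room temperature, filtered, washed three times and counted by scintillation. Normalised to no-compound response; mean ± S.E.M.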

The next data set has as its target human mGluR4 (Homo sapiens, UniProt Q14833). The data set can be described thus: human mGluR4/Gqi5/CHO calcium mobilization assay. The class given is cell-based. Particulars: for Fold shift hmGluR4/Gqi5: leftward shift of glutamate concentration-response curve at 30 μM PAM.
The subject of a further data set is mGluR4. Particulars: read-out: potency at mGluR4 in vitro; ref Marino et al., 2003; cited from earlier work.
Data set [3] can be described thus: solubility in dosing vehicle. The class given is physicochemical.
In data set [4] the test system is 67 different targets including GPCRs, ion channels, and transporters. The data set is described as follows: MDS-Pharma radioligand binding panel. The note with it: MDS-Pharma Services; Supplemental Table 2.
A further data set has as its system NMDA receptor. Format: cell-based, rat. Particulars: n = 5.

Like-named read-outs stand apart in the source and are kept apart here.

Chain of rat mGluR4 (P31423 33-912): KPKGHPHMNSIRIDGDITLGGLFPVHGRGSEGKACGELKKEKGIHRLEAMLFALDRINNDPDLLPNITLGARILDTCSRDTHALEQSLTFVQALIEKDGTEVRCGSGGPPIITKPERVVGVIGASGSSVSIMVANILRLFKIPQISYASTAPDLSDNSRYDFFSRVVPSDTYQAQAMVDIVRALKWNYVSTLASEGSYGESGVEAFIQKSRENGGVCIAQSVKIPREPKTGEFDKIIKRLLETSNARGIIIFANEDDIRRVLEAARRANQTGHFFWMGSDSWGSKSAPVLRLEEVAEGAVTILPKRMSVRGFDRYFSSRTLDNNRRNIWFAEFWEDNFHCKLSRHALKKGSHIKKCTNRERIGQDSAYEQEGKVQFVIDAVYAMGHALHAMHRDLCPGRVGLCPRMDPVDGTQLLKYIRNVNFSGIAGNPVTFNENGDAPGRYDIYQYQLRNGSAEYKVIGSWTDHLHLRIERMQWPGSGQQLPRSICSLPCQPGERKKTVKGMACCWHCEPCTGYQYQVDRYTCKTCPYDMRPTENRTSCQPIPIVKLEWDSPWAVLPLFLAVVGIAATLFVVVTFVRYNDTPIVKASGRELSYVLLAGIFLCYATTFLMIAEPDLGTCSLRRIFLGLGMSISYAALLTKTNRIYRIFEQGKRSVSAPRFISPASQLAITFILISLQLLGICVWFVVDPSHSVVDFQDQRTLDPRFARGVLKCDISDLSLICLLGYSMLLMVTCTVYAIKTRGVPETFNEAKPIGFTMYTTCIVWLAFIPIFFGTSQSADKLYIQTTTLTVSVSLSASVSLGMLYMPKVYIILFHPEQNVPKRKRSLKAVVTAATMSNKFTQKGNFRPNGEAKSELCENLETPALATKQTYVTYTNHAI
Chain of human mGluR4 (Q14833 33-912): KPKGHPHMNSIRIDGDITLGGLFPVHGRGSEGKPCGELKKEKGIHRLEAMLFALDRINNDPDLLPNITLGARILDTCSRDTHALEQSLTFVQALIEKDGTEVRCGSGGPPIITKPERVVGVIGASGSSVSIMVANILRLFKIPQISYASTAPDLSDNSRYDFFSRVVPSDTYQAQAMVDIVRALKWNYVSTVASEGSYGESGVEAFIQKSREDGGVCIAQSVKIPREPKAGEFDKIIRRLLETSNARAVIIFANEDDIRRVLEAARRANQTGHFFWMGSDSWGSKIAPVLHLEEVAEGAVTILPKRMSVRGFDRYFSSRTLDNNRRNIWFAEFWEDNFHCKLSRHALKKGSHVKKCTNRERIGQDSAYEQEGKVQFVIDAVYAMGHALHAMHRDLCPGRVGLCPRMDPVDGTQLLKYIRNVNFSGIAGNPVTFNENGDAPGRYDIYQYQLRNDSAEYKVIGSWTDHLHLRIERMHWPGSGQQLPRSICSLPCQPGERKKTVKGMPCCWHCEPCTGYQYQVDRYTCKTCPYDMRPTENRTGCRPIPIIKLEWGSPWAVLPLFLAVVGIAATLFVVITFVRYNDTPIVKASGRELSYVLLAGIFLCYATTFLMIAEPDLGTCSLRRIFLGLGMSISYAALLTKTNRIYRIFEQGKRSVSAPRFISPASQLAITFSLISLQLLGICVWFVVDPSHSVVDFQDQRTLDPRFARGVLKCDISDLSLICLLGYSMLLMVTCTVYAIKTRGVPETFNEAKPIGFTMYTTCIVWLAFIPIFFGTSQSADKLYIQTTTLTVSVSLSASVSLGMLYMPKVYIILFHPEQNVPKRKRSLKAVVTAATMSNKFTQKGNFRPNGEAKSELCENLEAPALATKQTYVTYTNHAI
Chain of rat mGluR8 (P70579 34-908): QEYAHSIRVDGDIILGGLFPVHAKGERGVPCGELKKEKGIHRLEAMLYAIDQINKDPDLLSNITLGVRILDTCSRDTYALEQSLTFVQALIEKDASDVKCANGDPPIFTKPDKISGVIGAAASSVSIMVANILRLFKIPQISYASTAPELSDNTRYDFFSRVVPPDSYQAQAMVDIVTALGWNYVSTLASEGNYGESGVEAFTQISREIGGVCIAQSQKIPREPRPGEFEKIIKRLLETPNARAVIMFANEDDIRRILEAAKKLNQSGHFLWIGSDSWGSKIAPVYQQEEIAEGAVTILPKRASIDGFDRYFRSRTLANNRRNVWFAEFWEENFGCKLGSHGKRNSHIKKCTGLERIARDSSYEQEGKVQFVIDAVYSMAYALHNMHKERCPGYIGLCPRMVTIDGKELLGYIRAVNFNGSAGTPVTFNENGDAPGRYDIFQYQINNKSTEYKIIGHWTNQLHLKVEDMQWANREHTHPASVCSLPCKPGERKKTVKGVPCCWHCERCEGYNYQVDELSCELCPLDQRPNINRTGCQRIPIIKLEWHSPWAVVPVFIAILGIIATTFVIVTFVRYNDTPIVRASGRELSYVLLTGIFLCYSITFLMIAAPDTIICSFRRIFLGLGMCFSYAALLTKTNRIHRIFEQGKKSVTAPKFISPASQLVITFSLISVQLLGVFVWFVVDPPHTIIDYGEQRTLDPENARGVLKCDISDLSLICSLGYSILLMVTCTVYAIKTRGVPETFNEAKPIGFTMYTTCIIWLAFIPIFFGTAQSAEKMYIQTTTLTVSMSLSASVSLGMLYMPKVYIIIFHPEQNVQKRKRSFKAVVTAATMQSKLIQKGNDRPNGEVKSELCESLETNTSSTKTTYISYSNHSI
Chain of rat mGluR7 (P35400 35-915): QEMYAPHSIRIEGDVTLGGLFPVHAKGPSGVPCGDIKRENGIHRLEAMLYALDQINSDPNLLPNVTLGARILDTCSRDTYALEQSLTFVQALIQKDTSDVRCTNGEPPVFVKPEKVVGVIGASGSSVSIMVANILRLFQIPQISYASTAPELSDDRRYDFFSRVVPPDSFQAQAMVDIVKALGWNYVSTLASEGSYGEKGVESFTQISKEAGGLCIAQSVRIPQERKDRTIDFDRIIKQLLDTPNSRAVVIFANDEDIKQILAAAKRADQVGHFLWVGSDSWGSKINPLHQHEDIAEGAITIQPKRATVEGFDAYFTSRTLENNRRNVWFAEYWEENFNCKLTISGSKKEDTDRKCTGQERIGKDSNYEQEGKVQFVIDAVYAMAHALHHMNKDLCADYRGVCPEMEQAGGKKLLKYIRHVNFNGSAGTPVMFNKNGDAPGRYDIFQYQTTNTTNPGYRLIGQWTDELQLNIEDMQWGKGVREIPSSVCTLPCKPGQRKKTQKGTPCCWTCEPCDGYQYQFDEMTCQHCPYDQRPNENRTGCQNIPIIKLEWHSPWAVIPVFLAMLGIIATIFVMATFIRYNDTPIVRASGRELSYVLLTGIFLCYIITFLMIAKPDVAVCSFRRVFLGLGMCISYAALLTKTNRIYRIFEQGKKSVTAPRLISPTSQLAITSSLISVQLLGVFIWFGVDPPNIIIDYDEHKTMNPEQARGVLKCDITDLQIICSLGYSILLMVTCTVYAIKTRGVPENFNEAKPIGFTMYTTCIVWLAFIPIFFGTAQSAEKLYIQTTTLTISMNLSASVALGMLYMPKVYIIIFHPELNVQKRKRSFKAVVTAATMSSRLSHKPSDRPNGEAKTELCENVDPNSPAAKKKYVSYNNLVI
Chain of human mGluR2 (Q14416 19-872): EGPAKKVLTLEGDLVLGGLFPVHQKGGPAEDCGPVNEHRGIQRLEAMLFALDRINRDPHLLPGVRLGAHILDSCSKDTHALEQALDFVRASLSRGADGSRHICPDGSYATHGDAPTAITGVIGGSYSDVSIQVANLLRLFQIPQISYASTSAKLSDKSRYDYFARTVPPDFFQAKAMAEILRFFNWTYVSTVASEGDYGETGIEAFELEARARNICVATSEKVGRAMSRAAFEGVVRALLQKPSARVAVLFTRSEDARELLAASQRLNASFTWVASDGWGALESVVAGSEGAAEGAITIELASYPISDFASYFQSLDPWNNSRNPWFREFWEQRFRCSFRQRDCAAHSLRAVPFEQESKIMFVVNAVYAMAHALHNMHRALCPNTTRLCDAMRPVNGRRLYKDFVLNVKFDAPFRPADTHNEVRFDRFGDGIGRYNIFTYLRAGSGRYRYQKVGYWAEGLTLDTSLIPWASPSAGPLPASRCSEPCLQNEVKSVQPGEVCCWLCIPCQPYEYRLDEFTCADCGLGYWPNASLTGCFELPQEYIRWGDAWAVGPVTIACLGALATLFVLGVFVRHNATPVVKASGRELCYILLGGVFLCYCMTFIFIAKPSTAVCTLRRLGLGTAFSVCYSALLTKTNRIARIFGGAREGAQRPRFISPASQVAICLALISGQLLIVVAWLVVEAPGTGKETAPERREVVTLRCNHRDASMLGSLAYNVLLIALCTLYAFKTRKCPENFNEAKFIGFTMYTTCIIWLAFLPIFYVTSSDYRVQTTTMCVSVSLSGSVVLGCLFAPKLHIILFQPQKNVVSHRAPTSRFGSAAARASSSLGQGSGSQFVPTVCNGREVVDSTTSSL

With `N[C@@H](CCP(=O)(O)O)C(=O)O` [L-AP4, L-(+)-2-amino-4-phosphonobutryic acid, reference compound], the haloperidol-induced catalepsy result in data set [1] (100−1000 nmol, dose-dependent, haloperidol 1.5 mg/kg i.p.) is “significantly decreased”. Moreover, the “reversal of reserpine-induced akinesia” value in data set [2] (300 and 1000 nmol) is “significant reversals of akinesia”.
As for `O=C(O)C1CCCCC1C(=O)Nc1cc(Cl)cc(Cl)c1` (centres unmarked) [Compound 2h, 2-(3,5-Dichlorophenylcarbamoyl)cyclohexanecarboxylic acid], on rat mGluR4, the EC50 was 560 ± 100 nM, the “Fold shift rmGluR4/GIRK” value is on record as 7.7±0.6 fold and the “% Max rmGluR4/GIRK” value amounted to 107.6±6.3%. In addition, on rat mGluR5, the “potentiation of EC20 agonist response, mGluR5” value was “did not potentiate”. Moreover, the “potentiation of EC20 agonist response, mGluR1” value at rat mGluR1 is “did not potentiate”. Moreover, the “potentiation of EC20 agonist response, mGluR7” value on rat mGluR7 is “did not potentiate”. Further, the “potentiation of EC20 agonist response, mGluR8” value at rat mGluR8 is “did not potentiate”. Moreover, on human mGluR2, the “potentiation of EC20 agonist response, mGluR2” value is “did not potentiate”. On human mGluR4, the EC50 was found to be 750 ± 200 nM and the “Fold shift hmGluR4/Gqi5” value is listed as 6.5±1.0 fold. Besides, at human mGluR4 (10 μM, absence of glutamate, trace from original HTS), the “response to compound alone in calcium assay” value is “small calcium response”. Also, the “improved potency compared to PHCCC” value on human mGluR4 (mGluR4 PAM potency relative to PHCCC) is reported as “approximately 8 fold”. Further, the “% Max hmGluR4/Gqi5” value at human mGluR4 (maximal potentiated EC20 response vs response to maximal glutamate alone) was 120.0±6.7%.
`O=C(O)[C@@H]1CCCC[C@H]1C(=O)Nc1cc(Cl)cc(Cl)c1` (racemic) [VU0155040, (±)-trans-2-(3,5-Dichlorophenylcarbamoyl)cyclohexanecarboxylic acid]: the “Fold shift rmGluR4/GIRK” value at rat mGluR4 was 2.5±0.5 fold. Also, at human mGluR4, the “Fold shift hmGluR4/Gqi5” value was 3.0±0.3 fold.
With “N-Phenyl-7-(hydroxyimino)cyclopropa[b]chromen-1a-carboxamide [PHCCC, reference compound]”, at rat mGluR4 (compound alone, no glutamate, observed at 30 μM), the “maximal agonist response, percent of the maximal glutamate response” value is −2.3±2.0%. At rat mGluR4, the “% Max rmGluR4/GIRK” value stood at 120.3±4.4%. The EC50 in the data set on mGluR4 was ~4 µM. Moreover, the solubility in vehicle result in [3] (vehicle for icv administration) is given as “only soluble in vehicles containing high concentrations of DMSO or other relatively toxic vehicles”.
Take `O=C(Nc1cc(Cl)cc(Cl)c1)[C@H]1CCCC[C@H]1C(=O)O` (racemic) [VU0155041, (±)-cis-2-(3,5-Dicholorphenylcarbamoyl)cyclohexanecarboxylic acid]: the “Fold shift rmGluR4/GIRK” value on rat mGluR4 amounted to 4.7±0.4 fold. For the same molecule, the EC50 at rat mGluR4 (read-out: potency at rat mGluR4 (GIRK assay), potentiation of EC20 glutamate) stood at 693 ± 140 nM. For the same molecule, in [3], the solubility in vehicle result is “soluble in an aqueous vehicle”. For the same molecule, the haloperidol-induced catalepsy result in [1] (doses of 31 and 92 nmol, effects still present 30 min after infusion) is listed as “significantly decrease”. In data set [4], the “effect on radioligand binding at 67 targets” value is listed as “no effect on binding at any target examined”. Further, the “reversal of reserpine-induced akinesia” value in data set [2] (316 nmol) was “significant reversal of akinesia”. In addition, the “amplitude of NMDA receptor currents” value in the data set with NMDA receptor (10 μM, p > 0.3) is given as 106.3 ± 5.8 % of control. Further, the “Fold shift hmGluR4/Gqi5” value on human mGluR4 is on record as 6.4±0.7 fold.
In the case of `O=C(O)C1CCCCC1C(=O)Nc1cc(Cl)cc(Cl)c1` [(1R, 2S)], at human mGluR4 (mGluR4, assay not specified, data not shown), the “potency and efficacy of single cis-enantiomers” value is “equal potency and efficacy”.
Take `C[C@@H](CN1CCC(Cc2ccccc2)CC1)[C@@H](O)c1ccc(O)cc1` [Ro25−6981, (αR,βS)-α-(4-hydroxyphenyl)-β-methyl-4-(phenylmethyl)-1-piperidinepropanol, reference compound]: the “peak amplitude of NMDAR currents” value with NMDA receptor (1 μM, p < 0.003) is 53.1 ± 8.5 % of control.
`N[C@@H](CCC(=O)O)C(=O)O` [glutamate, L-glutamate, reference compound] displayed an EC50 at rat mGluR4 of 9200 ± 1200 nM.
